Results from different studies.
Protocols differ between the studies behind these lines.
Target: Serine/threonine-protein kinase Sgk2 (SGK2, Homo sapiens, UniProt Q9HBY8)
One construct used (Q9HBY8 1-367): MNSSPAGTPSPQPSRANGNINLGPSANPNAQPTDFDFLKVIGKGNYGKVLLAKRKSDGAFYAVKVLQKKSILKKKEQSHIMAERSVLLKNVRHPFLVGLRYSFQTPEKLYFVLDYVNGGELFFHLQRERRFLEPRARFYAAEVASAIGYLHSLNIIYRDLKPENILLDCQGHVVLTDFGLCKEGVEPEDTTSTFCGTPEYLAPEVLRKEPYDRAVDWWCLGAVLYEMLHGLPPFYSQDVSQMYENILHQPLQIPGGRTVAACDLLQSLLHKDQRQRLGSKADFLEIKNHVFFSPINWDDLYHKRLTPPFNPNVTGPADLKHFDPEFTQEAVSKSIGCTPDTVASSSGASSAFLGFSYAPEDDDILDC

| SMILES | assay | setting | remaining binding [%] |
| --- | --- | --- | --- |
| CC1=C(C#N)C(c2ccc3c(c2)c(NC(=O)c2ccccc2C)nn3C)C(C#N)=C(C)N1 | cell-free assay, competition with immobilised ligand | 1 µM | 73 |
| Cc1cnn2ncc(-c3ccnc(N(C)C)n3)c2c1 | binding | 1 µM | 84 |
| c1cncc(-c2cccc(Nc3nccc(NC4CCCCC4)n3)c2)c1 | binding, competition with immobilised ligand | 10 µM | 95 |
| CN(c1nccc(-c2cnn3ncccc23)n1)C1CC1 | binding | 1 µM | 86 |
| CCOC(=O)c1cc2cc(-c3cc(C(=O)NCc4ccc(C(=O)O)cc4)nn3C)ccc2[nH]1 | cell-free assay, competition with immobilised ligand | 0.1 µM | 100 |
| O=C(NCC1CCOCC1)c1n[nH]cc1NC(=O)c1c(F)cccc1F | binding, competition with immobilised ligand | 1 µM | 94 |
| C[C@H]1CCN(c2nccc(-c3cnn4ncccc34)n2)C1 | binding | 1 µM | 65 |
| C[C@@H](c1ccc(-n2cnc3c(N)ncnc32)cc1)N1CCc2nn(C)c(Cc3ccccc3)c2C1=O | binding, competition with immobilised ligand | 0.1 µM | 48 |
| Cn1cc(Cl)c2c(Oc3c(F)cc(Nc4cc(Cl)nc(N)n4)cc3F)ccnc21 | cell-free assay, competition with immobilised ligand | 0.1 µM | 86 |
| CC1CCCN1c1nccc(-c2cnn3ncccc23)n1 (centres unmarked) | binding | 1 µM | 94 |
| O=C(c1ccc(Nc2ncc(Cl)c(-c3cc4ccccc4s3)n2)cc1)N1CCC(N2CCCC2)CC1 | binding, competition with immobilised ligand | 1 µM | 48 |
| CN(C)c1nccc(-c2cnc3ncccn23)n1 | binding | 1 µM | 81 |
| O=C(NCc1ncc(C(F)(F)F)cc1Cl)c1ccc2c(c1)C1(CCS(=O)(=O)CC1)[C@H](C1CC1)N2S(=O)(=O)c1ccc(F)cc1 | cell-free assay, competition with immobilised ligand | 1 µM | 83 |
| O=C(c1ccc(Nc2ncc(Cl)c(-c3ccc(Cl)s3)n2)cc1)N1CCC(N2CCCC2)CC1 | binding, competition with immobilised ligand | 1 µM | 100 |
| CCCOc1ccc([C@@H]2[C@@H](C(=O)O)[C@H](c3ccc4c(c3)OCO4)CN2CC(=O)Nc2c(CC)cccc2CC)cc1 | cell-free assay, competition with immobilised ligand | 1 µM | 69 |
| CN(C)c1ncc(F)c(-c2cnn3ncccc23)n1 | binding | 1 µM | 72 |
| CC(=O)N1CCC(c2ccc(C(=O)NC(=N)N)cc2C(F)(F)F)CC1 | cell-free assay, competition with immobilised ligand | 1 µM | 100 |
| CNC(=O)[C@@H]1CC[C@@H](n2c(-c3ccc4cnccc4c3)nc3ccc(C(=O)NCc4cccc(C(N)=O)c4)cc32)C1 | binding, competition with immobilised ligand | 1 µM | 100 |
| Cc1cnc(Nc2ccc(C(=O)N3CCC(N4CCCC4)CC3)cc2)nc1-c1cc2ccccc2s1 | binding, competition with immobilised ligand | 1 µM | 29 |
| FC(F)(F)Oc1cccc(-c2cnc3ccc(-c4ccncc4)nn23)c1 | binding, competition with immobilised ligand | 5 µM | 77 |
